This is an account of results in PMC2921666 (Genes & cancer, 2010).

The GI50 is the concentration giving 50% growth inhibition. A low value points to greater sensitivity of the cells. By IC50 is commonly meant the concentration that gives 50% inhibition.

A value given as a limit tells only on which side of the number the result lay.

Assay [1] deals with STAT-5 phosphorylation in 32D:p210T315I cells. As to the kind of experiment: STAT-5 phosphorylation in 32D:p210T315I cells. The conditions noted are these: 2 hours. It is filed as cell-based, murine. Put shortly:
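Exponentially growing 32D:p210T315I cells, kept in IMDM with 10% FBS, were given the test compound at the indicated concentrations for 2 h. They were then PBS-washed and lysed in detergent buffer. 50 µg of clarified lysate underwent SDS-PAGE and Western blotting for phospho-STAT-5.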

Assay [2] has as its system K562 cells. Kind of assay: Growth inhibition, K562 cells. Type of assay: cell-based. The settings on record: Homo sapiens, K562, 72 h. The method in brief: (§1)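 Cells grown 72 h with varying concentrations of test compound. Media: Ba/F3:JAK2V617F in RPMI 1640 with 10% FBS plus 1% WEHI-3B conditioned medium (IL-3 source); 32D:p210T315I in IMDM with 10% FBS; K562 in RPMI 1640 with 10% FBS; HEL and SET-2 in RPMI 1640 with 20% and 10% heat-inactivated FBS. Viability by Trypan blue exclusion; GI50 from percent viable cells plotted against drug concentration.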

In assay [3] the test system is 32D:p210T315I cells. Kind of assay: Growth inhibition, 32D:p210T315I cells. Type of assay: cell-based, murine. The conditions noted are these: Mus musculus, 72 h. The method in brief:
as §1

In assay [4] the target is recombinant V617F mutant JAK2 (aa 532-1132) (Homo sapiens, UniProt O60674, V617F). Kind of assay: Radiometric kinase assay, recombinant V617F mutant JAK2. It is filed as biochemical. The settings on record: read-out: IC50, kinase activity of mutant JAK2 (V617F); JAK2-V617F aa 532-1132, GST-Abltide substrate, 20 μM ATP.
For assay [5], the system named is JAK2 phosphorylation in Ba/F3:JAK2V617F cells. As to the kind of experiment: JAK2 phosphorylation in IL-3-stimulated Ba/F3:JAK2V617F cells. It is filed as cell-based, mouse. The settings on record: 2 hours, with recombinant IL-3. The method in brief:
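Mid-log-phase Ba/F3:JAK2V617F cells were treated 2 h with the test compound at the indicated concentrations, including 1 h with 5 ng/mL recombinant mouse IL-3. Washed cells were lysed in detergent buffer. 50 µg of clarified lysate was run on SDS-PAGE and immunoblotted with anti-phospho-JAK2 (Tyr1007/1008). Blots were stripped and reprobed for total JAK2.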

The test system of assay [6] is Ba/F3:JAK2V617F cells. As to the kind of experiment: Growth inhibition, Ba/F3:JAK2V617F cells. The settings on record: 72 hours. Type of assay: cell-based, mouse. The method in brief:
as §1

Assay [7] deals with HEL cells. As to the kind of experiment: Growth inhibition, HEL cells. Type of assay: cell-based, human. The settings on record: 72 hours. The method in brief:
as §1

The subject of assay [8] is SET2 cells. As to the kind of experiment: Growth inhibition, SET-2 cells. It is filed as cell-based, human. The settings on record: SET2 cells (hemizygous V617F), 72 hours. The method in brief:
as §1

Sequence of recombinant V617F mutant JAK2 (aa 532-1132) (O60674 532-1132 V617F): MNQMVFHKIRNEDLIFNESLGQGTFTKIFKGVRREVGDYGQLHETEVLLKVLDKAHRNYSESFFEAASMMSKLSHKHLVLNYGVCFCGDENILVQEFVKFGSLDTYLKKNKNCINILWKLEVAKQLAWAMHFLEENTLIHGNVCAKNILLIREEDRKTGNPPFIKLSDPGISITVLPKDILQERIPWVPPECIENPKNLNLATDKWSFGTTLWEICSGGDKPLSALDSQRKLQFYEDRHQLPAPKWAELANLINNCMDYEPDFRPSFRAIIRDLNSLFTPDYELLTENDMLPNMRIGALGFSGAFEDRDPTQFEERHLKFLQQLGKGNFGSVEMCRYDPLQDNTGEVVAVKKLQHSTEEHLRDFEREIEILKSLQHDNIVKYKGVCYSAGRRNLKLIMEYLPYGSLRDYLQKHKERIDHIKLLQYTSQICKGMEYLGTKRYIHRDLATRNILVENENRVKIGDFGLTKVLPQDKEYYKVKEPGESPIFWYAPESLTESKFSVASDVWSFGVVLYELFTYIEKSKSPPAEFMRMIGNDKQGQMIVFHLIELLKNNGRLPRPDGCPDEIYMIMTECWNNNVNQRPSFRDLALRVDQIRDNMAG

For the compound `Cc1ccc(NC(=O)c2ccc(CN3CCN(C)CC3)cc2)cc1Nc1nccc(-c2cccnc2)n1` [imatinib], the “inhibition of STAT-5 phosphorylation” value in assay [1] is “failed to do so”. Besides, the GI50 was in the range of 0.1 to 0.2 µM in assay [2] and 20 to 30 µM in assay [3].

With `N#C/C(=C/c1ccc(O)c(O)c1)C(=O)NCc1ccccc1` [AG490], the IC50 in assay [4] amounted to 33.1 µM. The “inhibition of JAK2 phosphorylation in cells” value in assay [5] is on record as “did not inhibit JAK2 phosphorylation”. Also, the GI50 in assay [6] was 1 µM; in assay [7], over 20 µM; in assay [8], over 20 µM.
